Experimental data published in ChEMBL document CHEMBL1144847, “Novel uracil-based 2-aminoanilide and 2-aminoanilide-like derivatives: histone deacetylase inhibition and in-cell activities” (Bioorg Med Chem Lett, 2008).
Calls of active or inactive are those of the source. The calls are words filed in the database; no cut-off is given here.

Legend:
[1] = test system: U-937; test: Induction of apoptosis in human U937 cells; type: functional, cell-based
Procedure, shortened: (§1)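 U937 cells exposed at 5 µM for 30 h; apoptosis quantified by Annexin V/propidium iodide double staining, expressed as percent apoptotic cells; SAHA and MS-275 at 5 µM as references.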

[2] = test system: U-937; test: Induction of alpha tubulin hyperacetylation in human U937 cells; type: functional, cell-based
Procedure, shortened: (§2)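 U937 cells exposed at 5 µM for 24 h; acetylation of histone H3 and α-tubulin assessed as markers of class I HDAC and HDAC6 inhibition, respectively.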

[3] = test system: U-937; test: Induction of histone H4 hyperacetylation in human U937 cells; type: functional, cell-based
[4] = test system: U-937; test: Induction of granulocytic differentiation in human U937 cells; type: functional, cell-based
Procedure, shortened: (§3)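 U937 cells stimulated 30 h at 5 µM; granulocytic differentiation measured as CD11c expression, reported as percent CD11c-positive/PI-negative cells; SAHA and MS-275 at 5 µM as references.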

[5] = test system: U-937; test: Induction of apoptosis in human U937 cells at 5 uM after 30 hrs; type: functional; procedure, shortened: as §1
[6] = test system: U-937; test: Induction of p21 expression in human U937 cells; type: functional, cell-based
Procedure, shortened: (§4)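 U937 cells exposed at 5 µM for 24 h; induction of p21WAF1/CIP1 assessed alongside histone H3 and α-tubulin acetylation.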

[7] = test system: U-937; test: Induction of granulocytic differentiation in human U937 cells assessed as CD11c expression at 5 uM after 30 hrs; type: functional; procedure, shortened: as §3
[8] = target: Histone deacetylase 1 (Homo sapiens, UniProt Q13547); test: Inhibition of human HDAC1 in U937 cells by immunoprecipitation assay; type: cell-based, U-937
Sequence of Histone deacetylase 1 (Q13547 whole entry): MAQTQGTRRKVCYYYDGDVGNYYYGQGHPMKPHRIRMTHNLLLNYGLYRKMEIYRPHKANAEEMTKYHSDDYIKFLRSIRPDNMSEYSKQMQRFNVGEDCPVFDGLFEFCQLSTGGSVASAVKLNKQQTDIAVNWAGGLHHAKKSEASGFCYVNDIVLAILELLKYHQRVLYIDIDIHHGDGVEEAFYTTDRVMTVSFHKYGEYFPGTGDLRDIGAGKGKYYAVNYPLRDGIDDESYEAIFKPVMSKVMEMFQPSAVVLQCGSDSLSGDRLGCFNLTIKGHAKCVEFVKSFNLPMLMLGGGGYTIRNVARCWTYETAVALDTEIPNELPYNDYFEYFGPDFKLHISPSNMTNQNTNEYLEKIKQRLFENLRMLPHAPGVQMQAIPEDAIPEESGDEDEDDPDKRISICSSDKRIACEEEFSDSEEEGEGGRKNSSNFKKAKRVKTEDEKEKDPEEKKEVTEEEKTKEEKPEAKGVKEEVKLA

[9] = test system: U-937; test: Induction of p21 expression in human U937 cells at 5 uM after 24 hrs; type: functional, cell-based; procedure, shortened: as §4
[10] = test system: U-937; test: Cell cycle arrest in human U937 cells assessed as accumulation at G2 phase at 5 uM after 30 hrs; type: functional, cell-based
Procedure, shortened: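 U937 human leukemia cells exposed to compound at 5 µM for 30 h; cell-cycle distribution analysed, arrest read as accumulation in S or G2 phase; SAHA and MS-275 at 5 µM as reference drugs.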

[11] = target: Histone deacetylase 4 (Homo sapiens, UniProt P56524); test: Inhibition of human HDAC4 in U937 cells by immunoprecipitation assay; type: cell-based, U-937
Sequence of Histone deacetylase 4 (P56524 whole entry): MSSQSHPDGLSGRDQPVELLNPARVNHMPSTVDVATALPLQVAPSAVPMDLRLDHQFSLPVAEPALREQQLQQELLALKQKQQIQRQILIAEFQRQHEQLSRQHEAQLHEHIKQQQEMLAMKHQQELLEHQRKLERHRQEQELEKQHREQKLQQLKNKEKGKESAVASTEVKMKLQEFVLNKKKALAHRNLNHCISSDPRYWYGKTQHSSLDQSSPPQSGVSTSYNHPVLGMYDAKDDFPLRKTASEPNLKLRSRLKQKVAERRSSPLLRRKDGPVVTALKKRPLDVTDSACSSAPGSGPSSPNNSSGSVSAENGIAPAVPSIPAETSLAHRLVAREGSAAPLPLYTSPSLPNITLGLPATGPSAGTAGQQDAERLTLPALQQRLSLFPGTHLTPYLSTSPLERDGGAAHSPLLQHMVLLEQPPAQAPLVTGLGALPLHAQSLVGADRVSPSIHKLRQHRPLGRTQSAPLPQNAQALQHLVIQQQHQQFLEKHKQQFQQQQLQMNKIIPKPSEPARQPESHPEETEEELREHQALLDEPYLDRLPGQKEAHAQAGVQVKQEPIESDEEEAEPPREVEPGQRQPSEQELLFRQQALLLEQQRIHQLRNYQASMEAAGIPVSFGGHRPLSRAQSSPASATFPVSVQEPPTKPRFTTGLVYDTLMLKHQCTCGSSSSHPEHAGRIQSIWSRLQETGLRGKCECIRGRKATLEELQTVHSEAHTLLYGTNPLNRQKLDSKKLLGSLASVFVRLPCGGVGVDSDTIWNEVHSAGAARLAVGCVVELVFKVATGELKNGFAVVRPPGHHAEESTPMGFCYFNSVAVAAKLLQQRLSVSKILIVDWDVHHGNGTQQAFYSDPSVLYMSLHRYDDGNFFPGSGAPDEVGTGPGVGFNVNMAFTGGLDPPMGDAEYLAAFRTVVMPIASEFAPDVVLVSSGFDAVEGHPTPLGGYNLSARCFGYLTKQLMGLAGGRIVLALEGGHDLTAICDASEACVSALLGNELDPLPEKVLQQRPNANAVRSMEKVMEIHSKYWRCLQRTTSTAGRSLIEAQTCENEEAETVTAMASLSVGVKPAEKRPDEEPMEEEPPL

[12] = test system: U-937; test: Induction of histone H3 hyperacetylation in human U937 cells at 5 uM; type: functional, cell-based; procedure, shortened: as §2
[13] = test system: U-937; test: Induction of histone H4 hyperacetylation in human U937 cells at 5 uM; type: functional, cell-based
[14] = test system: U-937; test: Induction of alpha tubulin hyperacetylation in human U937 cells at 5 uM; type: functional, cell-based; procedure, shortened: as §2

SMILES	Activity [5] [%]	Activity [7] [%]	Activity [9]	further results
O=C(CCCCCCC(=O)Nc1ccccc1)NO [VORINOSTAT]	16.8	21.5		Activity [1]: Active; Activity [2]: Active; Activity [3]: Active; Activity [4]: Active; Activity [6]: Active
Nc1ccccc1NC(=O)c1ccc(CSc2nc(-c3ccccc3)cc(=O)[nH]2)cc1		47.6	Active	IC50 [8]: 200 nM; Activity [10]: Active; IC50 [11]: 125 µM
Nc1ccccc1NC(=O)CCCCSc1nc(-c2ccccc2)cc(=O)[nH]1			Active	
Nc1cccc2cccc(NC(=O)CCCCSc3nc(-c4ccccc4)cc(=O)[nH]3)c12		30.3	Active	
O=C(CCCCCC(=O)Nc1ccccc1O)Nc1ccccc1		36.6		
Nc1ccccc1NC(=O)CCCCCc1nc(-c2ccccc2)cc(=O)[nH]1	4.8		Active	
Nc1ccccc1NC(=O)CCCCCc1nc(-c2ccc(-c3ccccc3)cc2)cc(=O)[nH]1		45.9	Active	
Nc1cccc2cccc(NC(=O)CCCCCc3nc(-c4ccc(-c5ccccc5)cc4)cc(=O)[nH]3)c12		67.6		
Nc1ccccc1NC(=O)CCCCCC(=O)Nc1ccccc1		18.3		Activity [12]: Active; Activity [13]: Active; Activity [14]: inactive
Nc1ccccc1NC(=O)c1ccc(CNC(=O)OCc2cccnc2)cc1 [ENTINOSTAT]	3.5	30.8		Activity [1]: inactive; Activity [2]: inactive; Activity [3]: Active; Activity [4]: Active
